The text below walks through data of ChEMBL document CHEMBL4732173, “Easily accessed nitroquinolones exhibiting potent and selective anti-tubercular activity” (Eur J Med Chem, 2021).

A short description of data set [1]: Solubility of the compound in DMSO. It counts as physicochemical.
Data set [2] can be described thus: Solubility of the compound in screening media. It counts as physicochemical.
Data set [3] deals with Mycobacterium ulcerans. As to the kind of experiment: Antibacterial activity against Mycobacterium ulcerans assessed as bacterial metabolic acativity at 10 ug/ml incubated for 8 days followed by addition of Alamar blue for 3 days by Alamar blue dye based fluorescence analysis. Format: functional. The conditions noted are these: dose 10 µg/ml; time 8 day. An outline of the steps:
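Tested in triplicate. Remaining metabolic activity (%PC) was calculated as blank-corrected fluorescence of each treated well divided by that of the untreated control.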

`O=C(NO)c1cn(Cc2cccc(Br)c2)c2ccc([N+](=O)[O-])cc2c1=O`: the solubility entry in data set [1] is listed as “Insoluble”; in data set [2] it was “Soluble”.

Turning to `O=C(NO)c1cn(Cc2cccc(Cl)c2)c2ccc([N+](=O)[O-])cc2c1=O`, the figures for the solubility result in data set [1] and in data set [2] were “Insoluble” and “Soluble”, respectively.

In the case of `O=C(NCCN1CCOCC1)c1cn(Cc2cccc(F)c2)c2ccc([N+](=O)[O-])cc2c1=O`, the solubility result was “Insoluble” in data set [1] and “Soluble” in data set [2].

With `O=C(NCCNCCO)c1cn(Cc2ccc(F)cc2)c2ccc([N+](=O)[O-])cc2c1=O`, the solubility entry in data set [1] is listed as “Insoluble”; in data set [2] it was “Soluble”. In data set [3], the Activity is given as greater than 90%.

In the case of `N#Cc1ccc(Cn2cc(C(=O)NCCOCCO)c(=O)c3cc([N+](=O)[O-])ccc32)cc1`, the solubility entry is given as “Insoluble” in data set [1] and “Soluble” in data set [2].

For `N#Cc1cccc(Cn2cc(C(=O)NO)c(=O)c3cc([N+](=O)[O-])ccc32)c1`, the results for the solubility entry in data set [1] and in data set [2] were “Insoluble” and “Soluble”, respectively.

In the case of `COCCNC(=O)c1cn(Cc2cccc(F)c2)c2ccc([N+](=O)[O-])cc2c1=O`, the solubility result in data set [1] was “Insoluble”; in data set [2], “Soluble”.

For the compound `O=C(NO)c1cn(Cc2cccc(F)c2)c2ccc([N+](=O)[O-])cc2c1=O`, the solubility entry in data set [1] was “Insoluble”; in data set [2], “Soluble”.

Regarding `O=C(NCCN1CCOCC1)c1cn(Cc2cccc(Cl)c2)c2ccc([N+](=O)[O-])cc2c1=O`, the solubility entry in data set [1] is “Insoluble”; in data set [2] it was “Soluble”.

Consider `N#Cc1cccc(Cn2cc(C(=O)O)c(=O)c3cc([N+](=O)[O-])ccc32)c1`, for which the solubility result is “Insoluble” in data set [1] and “Soluble” in data set [2].

Take `O=C(NCCOCCO)c1cn(Cc2cccc(F)c2)c2ccc([N+](=O)[O-])cc2c1=O`: the solubility entry in data set [1] is “Insoluble”; in data set [2], “Soluble”.

Consider `N#Cc1cccc(Cn2cc(C(=O)NCCOCCO)c(=O)c3cc([N+](=O)[O-])ccc32)c1`, for which the figures for the solubility entry in data set [1] and in data set [2] were “Insoluble” and “Soluble”, respectively.

Turning to `COCCNC(=O)c1cn(Cc2ccc(F)cc2)c2ccc([N+](=O)[O-])cc2c1=O`, the results for the solubility result in data set [1] and in data set [2] were “Insoluble” and “Soluble”, respectively. Besides, the Activity in data set [3] is recorded as greater than 90%.

`COCCNC(=O)c1cn(Cc2cccc(Cl)c2)c2ccc([N+](=O)[O-])cc2c1=O`: the solubility entry in data set [1] is given as “Insoluble”; in data set [2], “Soluble”. The Activity in data set [3] is greater than 90%.

Turning to `O=C(NCCN1CCOCC1)c1cn(Cc2cccc(Br)c2)c2ccc([N+](=O)[O-])cc2c1=O`, the solubility entry in data set [1] was “Insoluble”; in data set [2] it was “Soluble”.

As for `N#Cc1ccc(Cn2cc(C(=O)NCCNCCO)c(=O)c3cc([N+](=O)[O-])ccc32)cc1`, the solubility result in data set [1] was “Insoluble”; in data set [2], “Soluble”.

With `COCCNC(=O)c1cn(Cc2cccc(C#N)c2)c2ccc([N+](=O)[O-])cc2c1=O`, the solubility entry is “Insoluble” in data set [1] and “Soluble” in data set [2].

Regarding `O=C(NCCOCCO)c1cn(Cc2ccc(F)cc2)c2ccc([N+](=O)[O-])cc2c1=O`, the solubility result is “Insoluble” in data set [1] and “Soluble” in data set [2]. For the same compound, in data set [3], the Activity is greater than 90%.

For the compound `N#Cc1cccc(Cn2cc(C(=O)NCCNCCO)c(=O)c3cc([N+](=O)[O-])ccc32)c1`, the solubility result in data set [1] is “Insoluble”; in data set [2] it was “Soluble”. Moreover, the Activity in data set [3] was greater than 90%.

With `O=C(NCCOCCO)c1cn(Cc2cccc(Cl)c2)c2ccc([N+](=O)[O-])cc2c1=O`, the values for the solubility result in data set [1] and in data set [2] were “Insoluble” and “Soluble”, respectively.

On to `COCCNC(=O)c1cn(Cc2ccc(C#N)cc2)c2ccc([N+](=O)[O-])cc2c1=O`, for which the results for the solubility entry in data set [1] and in data set [2] were “Insoluble” and “Soluble”, respectively.

Regarding `O=C(NCCNCCO)c1cn(Cc2cccc(F)c2)c2ccc([N+](=O)[O-])cc2c1=O`, the solubility entry in data set [1] was “Insoluble”; in data set [2], “Soluble”. Further, in data set [3], the Activity is listed as greater than 90%.

For `CCOC(=O)c1c[nH]c2c(C(F)(F)F)cc([N+](=O)[O-])cc2c1=O`, the solubility result in data set [1] is reported as “Insoluble”; in data set [2] it was “Soluble”. For the same compound, in data set [3], the Activity was greater than 90%.
